Screening data (PubChem)
In the library only some 3.4% were active in any assay of this set; here they are far more common.
MKP-1 inh = human dual specificity phosphatase 1 inhibition | recombinant MKP-1, OMFP hydrolysis fluorescence | inhibition, %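 (compounds tested at a single concentration somewhere between 10 and 100 µM)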 | actives 0.15% (n = 65,000);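 active = inhibition above about 50%, limit read from the data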;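 note: 0% = DMSO max control wells and 100% = wells with enzyme stopped by NaOH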
JNK3 inh = inhibitors of human JNK3 kinase | P53779 | purified JNK3 kinase activity, HTS | inhibition, % at 8 µM | actives 0.61% (n = 60,000) | AID 746; in the data active = inhibition above about 17%;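 note: 0% = DMSO and 100% = reference inhibitor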
Target sequence (P53779 whole entry, looked up): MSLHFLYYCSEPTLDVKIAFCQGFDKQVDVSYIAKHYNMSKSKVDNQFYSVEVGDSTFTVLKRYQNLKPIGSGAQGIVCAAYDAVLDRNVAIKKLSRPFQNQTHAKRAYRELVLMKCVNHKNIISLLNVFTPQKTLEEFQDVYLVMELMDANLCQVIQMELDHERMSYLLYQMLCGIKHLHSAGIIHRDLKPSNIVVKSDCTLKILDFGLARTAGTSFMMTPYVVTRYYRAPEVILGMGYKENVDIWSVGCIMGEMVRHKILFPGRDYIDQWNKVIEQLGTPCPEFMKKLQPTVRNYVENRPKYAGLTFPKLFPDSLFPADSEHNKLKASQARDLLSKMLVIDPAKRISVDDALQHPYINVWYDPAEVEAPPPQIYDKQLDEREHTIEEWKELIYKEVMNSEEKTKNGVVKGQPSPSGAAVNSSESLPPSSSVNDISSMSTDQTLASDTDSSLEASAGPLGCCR
Cdc25B inh = inhibitors of human Cdc25B phosphatase; recombinant Cdc25B, OMFP fluorescence Ex485/Em525; inhibition, %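 (compounds tested at 10 µM final in the well)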; actives 0.1% (n = 65,000); AID 368; in the data active = inhibition above about 50%
RORA act = activates the human nuclear receptor RORA. P35398. CHO-K1 Gal4-RORA LBD luciferase reporter, luminescence; percent increase over mock-subtracted basal signal. activation, % at 10 µM. actives 1.5% (n = 65,000). AID 560;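 active = activation above the mean of all tested compounds plus 3 SD, cut at about 49% in these data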;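 note: 0% = DMSO-treated RORA cells and 100% = added signal equal to DMSO minus mock-transfected cells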
Hsp90 inh = displaces geldanamycin probe from tumor Hsp90 | P07900 | actives 0.35% (n = 64,000) | AID 429 | NCI-N417 lysate Hsp90, Cy3B-geldanamycin FP displacement | inhibition, % at 30 µM;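 active = inhibition above 50%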;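 note: 0% = tracer plus lysate wells and 100% = tracer alone without lysate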
SF-1 act = SF-1 (human) activation. CHO-K1 Gal4-SF-1 LBD luciferase reporter; % increase over DMSO SF-1-specific signal. activation, % at 10 µM. actives 1.9% (n = 65,000). AID 522;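 active = activation above the mean activation of all tested compounds plus 3 SD, cut at about 50% in these data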
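Assay system: CHO-K1 cells co-transfected with Gal4 DBD–human SF-1 LBD, 5xGal4 luciferase reporter; doses: 10 µM only; incubation: 20 h compound exposure at 37 °C after 1 h cell settling; signal: luciferase light emission; evaluation: percent activation versus DMSO; repeats: one test per compound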
An asterisk follows results filed as active; / = not tested or not shown.

SMILES | MKP-1 inh | JNK3 inh | Cdc25B inh | RORA act | Hsp90 inh | SF-1 act
O=C(CSc1nc2ccccc2c(=O)n1CCCC(=O)N1CCCC1)NCc1ccco1 | 8 | / | -16 | -2 | -2 | -6
O=C(O)C1CN(CCCP(=O)(O)O)CCN1 (configuration not stated) | / | / | / | / | 1 | /
CCCSc1nnc(NC(=O)Nc2ccc(F)cc2)s1 | -26 | 10 | 28 | -1 | 3 | -15
COc1ccccc1N1CCN(c2ncnc3c2oc2ccccc23)CC1 | 11 | 1 | -12 | 56* | -4 | 43
Cc1ccc2c(COC(=O)c3n[nH]c4ccccc34)cc(=O)oc2c1 | 12 | / | -1 | 47 | -2 | 45
CCCCNc1c(C(=O)OCC)c(=O)[nH]c2ccccc12 | -19 | 0 | -1 | -20 | 1 | -9
OC[C@H]1O[C@@H](n2cnc3cncnc32)[C@H](O)[C@@H]1O | / | / | / | / | 1 | /
CCCCCn1c(-c2ccco2)nc2nc3ccccc3nc21 | 27 | -3 | 10 | -5 | -2 | 11
C=CCn1c(C)cc(C(=O)CSc2nnc(Cc3ccccc3)o2)c1C | -3 | / | -13 | 3 | / | 13
Cc1ccc(C(=O)CSc2ccccn2)cc1 | -2 | -7 | 3 | 34 | -6 | 84*
Cc1nc(-c2ccccc2)cc(N2CCCC2)n1 | 6 | -1 | 2 | -4 | -2 | -29
CCOC(=O)c1c(-c2ccccc2)[nH]c2ccc(O)cc12 | -14 | 42* | -2 | -5 | -4 | 23
O=C1CN(C(=O)COC(=O)CCC(=O)c2ccc3c(c2)OCCO3)c2ccccc2N1 | 4 | 4 | 4 | 2 | -3 | 15
COc1cccc(C(=O)NC2CC3CCCC(C2)N3CC(=O)Nc2ccc(N(C)C)cc2)c1 (configuration not stated) | / | / | / | -1 | / | 2
CCOC(=O)C1CCCN(C/C(O)=C(\C#N)c2nc(-c3ccccc3)cs2)C1 (configuration not stated) | -12 | 10 | -5 | 33 | -5 | 17
O=C(COc1ccc(-c2ccccc2)cc1)N1CCN(C(=O)c2cccnc2)CC1 | 6 | -9 | -11 | -2 | 92* | 16
O=c1c(-c2ccc3c(c2)OCCO3)coc2c(CN3CCOCC3)c(O)ccc12 | -22 | -5 | -3 | 36 | 72* | 39
O=C(NC(Cc1ccccc1)c1nc2ccccc2[nH]1)C1CC(=O)N(c2ccc3c(c2)OCCO3)C1 (configuration not stated) | 15 | 3 | -6 | -9 | -14 | -6
CCOC(=O)CSc1nc2c(sc3ccccc32)c(=O)n1CCCN1CCOCC1 | 0 | 24* | -22 | -2 | 2 | -3
c1ccc(COc2ccc(OCCn3cncn3)cc2)cc1 | -14 | 1 | -15 | 19 | -5 | 55*
CC(=O)Nc1cnc2ccccc2n1 | -13 | 4 | -17 | -6 | 56* | 15
Cc1ccc(NC(=O)c2ccc3ccccc3n2)nc1 | 12 | -6 | -4 | 23 | 2 | 33
CCCNC(=O)c1cc(-c2ccc(Br)cc2)on1 | -2 | 9 | -10 | 37 | -1 | 58*
COc1cccc(NC(=O)c2ccco2)c1 | -4 | 3 | 0 | 54* | -1 | 27
O=C(NCC1COc2ccccc2O1)c1ccc(NC(=O)c2ccco2)cc1 (configuration not stated) | -17 | 4 | -11 | 10 | 3 | 3
SMILES | MKP-1 inh | JNK3 inh | Cdc25B inh | RORA act | Hsp90 inh | SF-1 act
CCCCc1c(O)nc(SCC(=O)NCCc2ccc(OC)c(OC)c2)[nH]c1=O | -21 | 2 | -2 | -6 | -2 | -6
N#C/C(=C\c1ccc(O)c(O)c1)C(=O)NCCCc1ccccc1 | 5 | 5 | -9 | -31 | 68* | -69
Cc1nnc2sc(-c3cc4ccccc4o3)nn12 | -12 | 3 | -2 | 57* | -6 | 34
O=C(NCC1CCCO1)C1CCN(C(=O)c2ccc(Br)cc2)CC1 (configuration not stated) | 19 | 7 | -8 | 22 | -4 | -4
CC1(C)Cc2ccccc2-c2nc(NCCCO)n(-c3ccccc3)c(=O)c21 | 14 | -3 | -18 | 16 | -4 | -4
O=C(Nc1nnc(C2CCCCC2)s1)c1ccco1 | 9 | 2 | 2 | 6 | -5 | 70*
COc1ccc(NC(=O)c2ccco2)cc1NC(=O)c1cccnc1 | 13 | -5 | -11 | 20 | -8 | 4
O=C(CSc1nc2ccccc2[nH]1)N1CCCCC1 | -5 | 3 | -4 | 52* | 0 | 48
O=c1c2ccccc2nc2n1CCCCN2 | 0 | 21* | 0 | 1 | -2 | 5
NC(N)=NCCSSCCN=C(N)N | / | / | / | / | 1 | /
CCC(C)n1c(-c2cccs2)nc2nc3ccccc3nc21 (configuration not stated) | 6 | 1 | 2 | 7 | -5 | -10
CCn1c2ccccc2c2nnc(SCC(=O)N3CC(C)OC(C)C3)nc21 (configuration not stated) | -8 | 1 | 2 | 9 | -6 | 12
COc1ccccc1S(=O)(=O)Cc1ccc(C(=O)N2CCN(c3ccc(C)cc3)C(C)C2)o1 (configuration not stated) | 6 | -5 | -13 | 13 | 2 | 38
COc1cc(-c2c(C#N)c(N)nc3c2CCCC3)ccc1O | 2 | 12 | -8 | 9 | 0 | 27
CCOC(=O)c1sc(NC(=O)c2ccco2)nc1-c1ccccc1 | 1 | -9 | 1 | -4 | 0 | 0
CCc1nnc(NC(=O)c2cc3c(s2)CCCCC3)s1 | 15 | / | -9 | 34 | -5 | 74*
C=CCSc1n[nH]c(-c2ccc(OCCCC)cc2)n1 | 6 | -2 | -25 | 31 | -9 | 68*
Cc1ccccc1NC(=O)Cc1nc(CSc2nnc(C3CCCCC3)n2N)cs1 | 26 | / | -15 | 8 | -3 | -10
COc1ccc(-c2nc(-c3ccc(NC(=O)c4ccc(Br)o4)cc3)no2)cc1OC | 29 | -7 | -11 | -8 | 5 | 31
Cn1ncc2c1ncn1nc(COc3ccc4ccccc4c3)nc21 | -7 | 1 | 9 | 10 | 1 | 3
C/C=C/CSc1nc2c(c(=O)[nH]c(=O)n2C)n1Cc1ccc(C)cc1 | 1 | 0 | -13 | -4 | -3 | 9
COc1cccc(Oc2coc3c(CN4CCOCC4)c(O)ccc3c2=O)c1 | 23 | 1 | 6 | -2 | 1 | -6
Cc1ccc2oc(-c3ccc(NC(=O)CC(C)C)cc3)nc2c1 | -2 | 3 | 32 | 55* | -1 | 44
COCCn1c(COc2ccc(C)cc2)nc2ccccc21 | 0 | -4 | -8 | 40 | -3 | 50*
CCOC(=O)N1CCC2(CC1)C(C#N)=C(N)Oc1c2c(C)nn1-c1cccc(Cl)c1 | 34 | 3 | -5 | -18 | -46 | 3
